The list is not random: actives were taken first. Their share in the collection is about 3.7%.
B2AR ag – agonists of human beta-2 adrenergic receptor inducing internalization; Am2.2-beta2AR cells, FAP receptor internalization, flow cytometry; hit rate 0.43% among 340,000; response, % (test concentration not listed); P07550;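 active means response above a set limit, near 3 SD of response in nonfluorescent compounds, cut at about 42% in these data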
XBP1 UPR activ – activators of adaptive arm of unfolded protein response (XBP1); hit rate 0.33% among 330,000; AID 463104; activation, % at 20 µM; CHO-XBP1 luciferase reporter, IRE1-XBP1 UPR activation, luminescence; percent of tunicamycin response, DMSO as zero;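 active means versus positive control, 20 µM dose yields 30% or more activation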;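 further: 100% = tunicamycin at 10 µg/mL and 0% = DMSO only wells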
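Assay system: CHO-XBP1 luciferase reporter cells; Schedule: 6 h treatment, 37 °C; Detection: glow luminescence from Steady-Glo reagent; Benchmarks: high control tunicamycin 10 µg/mL final, low control DMSO vehicle only.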
UPR CHOP act – apoptotic UPR (CHOP) activation; activation, % at 10 µM; CHO-CHOP luciferase reporter, luminescence; percent of tunicamycin response over DMSO baseline; AID 449763; hit rate 0.34% among 330,000;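 active means at 10 µM dose, activation of 40% or more, normalized to positive control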;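 further: 100% = tunicamycin at 10 µg/mL and 0% = DMSO alone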
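Assay system: CHO cells with stable CHOP pathway luciferase reporter; Buffer or medium: F12 plus 10% serum; Times: 16-18 h cell attachment, then 6 h compound exposure, 37 °C; Signal: luciferase luminescence; Read-out basis: percent activation relative to tunicamycin control; Control set: tunicamycin high control, DMSO low control.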
Dynein cargo inh – blocks dynein driven cargo transport along microtubules. z-score, hits read low. AID 1381. hit rate 0.47% among 220,000. 3617.4 mouse cells, GR-EGFP nuclear translocation imaging; test concentration mostly 20 µM; stimulated with dexamethasone, 1 µM; hits give low values;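 active means plate z-score of nuclear minus cytoplasmic receptor signal below a set negative limit, without overly bright fluorescence or cell loss, cut at about -3.5 in these data, passing the limit was not always enough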;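 further: z-score of nuclear minus cytoplasmic ring GR-EGFP intensity difference per well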
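Also added: dexamethasone, 1.0 µM final. Medium: tet-free, stripped-serum medium. Detection: fixed, Hoechst-stained cells imaged at 10x for EGFP. Read-out: nuclear-to-cytoplasmic GR-EGFP distribution per well. Times: induction 48 h, compound 1 h, agonist 30 min.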
Mdm2 MdmX PPI – human Mdm2/MdmX binding inhibition; O15151+Q00987; SaOS-2 split-luciferase Mdm2/MdmX complementation, luminescence; inhibition, % at 8 µM; hit rate 3% among 330,000; AID 485346;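 active means inhibition of at least 50% at 8 µM in the primary screen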
Mdm2 ligase inh – inhibitors of human Mdm2 E3 ubiquitin ligase; cell-based MDM2 ubiquitination luciferase reporter, 2 h; 0 = plate control, 100 = twice control, blank-subtracted; signal enhancement, % at 5 µM; hit rate 0.11% among 210,000;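 active means signal enhancement of 30% or more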;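 further: luminescence tracks abundance of the self-degrading MDM2-luciferase fusion protein; higher signal means inhibition of MDM2 E3 ligase activity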
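Material: stable MDM2–luciferase fusion reporter cells / Quantity: 2000 cells/well / Dosing: single 5 µM compound dose, 0.2% final DMSO / Buffer or medium: DMEM / Schedule: 4 h cell settling then 2 h compound exposure, 37 °C / Detection: luminescence with SteadyLite reagent, 15 min at room temperature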
CHOP UPR conf – apoptotic UPR (CHOP) activation, confirmed; shares compounds with UPR CHOP act; CHO-CHOP cells, CHOP-luciferase reporter luminescence; percent of tunicamycin response, DMSO as zero; activation, % at 10 µM; hit rate 64% among 1,000; in the data active means activation above about 33%;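 further: 0% = DMSO wells and 100% = tunicamycin 10 µg/mL wells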
UPR XBP1 confirm – confirmation of adaptive unfolded protein response (XBP1) activators; shares compounds with XBP1 UPR activ; hit rate 63% among 1,000; CHO-XBP1 IRE1-XBP1 luciferase reporter, luminescence; activation, % at 20 µM;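 active means reporter signal at least 30% of the positive control's activation in two or more of four replicate wells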;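 further: plate controls were DMSO negative control for no effect and tunicamycin 10 µg/mL positive control for full effect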
Mdm2-MdmX conf – human Mdm2/MdmX binding inhibition, confirmed; hit rate 55% among 10,000; AID 489028; inhibition, % at 8 µM; shares compounds with Mdm2 MdmX PPI; luminescent assay; in the data active means inhibition above about 40%
FLuc counter – full-length luciferase inhibition in Mdm2/MdmX counter-screen | shares compounds with Mdm2 MdmX PPI | SaOS-2 full-length luciferase counterscreen, luminescence | inhibition, % at 8 µM | hit rate 77% among 6,200 | AID 504607;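 active means mean inhibition at 8 µM reaching about 37%, which flags the compound as non-specific, limit read from the data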;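 further: p53-null SaOS-2 cells with luciferase driven by a doxycycline-inducible promoter; compound on cells about two nights before reading with doxycycline added after day one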
The depositor's hits bear a star; . = no result shown.

SMILES | B2AR ag | XBP1 UPR activ | UPR CHOP act | Dynein cargo inh | Mdm2 MdmX PPI | Mdm2 ligase inh | CHOP UPR conf | Mdm2-MdmX conf | FLuc counter | others
CN(C(=O)CSc1cc(C(=O)c2nccn2C)c2ccccc2n1)c1ccccc1 | 16 | 27 | 95* | 1.3 | 53* | -13 | 94* | 63* | 81*
O=C(O)c1ccccc1NC(c1ccccc1)c1ccc(Cl)cc1 (stereo unspecified) | 4 | -4 | -2 | . | -4 | . | . | . | .
C/C(=N\NC(=O)c1ccc(Cl)c(Cl)c1)c1ccccn1 | 0 | 4 | 367* | . | 83* | . | 322* | 81* | 26
C[C@H]1CN([C@@H](C)CO)C(=O)Cc2cc(NC(=O)CCC(F)(F)F)ccc2O[C@H]1CN(C)S(C)(=O)=O | 0 | -1 | -1 | . | 1 | . | . | . | .
O=C(Oc1c(CN2CCOCC2)cc(Cl)c2cccnc12)c1ccc(F)cc1 | -12 | 20 | 40* | -0.29 | 52* | -11 | 40* | 49* | 42*
CC12CCC(=O)N1C(C(=O)NNC(=O)c1ccccc1Cl)CS2 (stereo unspecified) | -1 | -1 | 0 | . | 27 | . | . | . | .
COc1ccc(NC(=O)c2nc(S(=O)(=O)Cc3cccc(C)c3)ncc2Cl)c(OC)c1 | 7 | -5 | 61* | . | 85* | . | 296* | 70* | 23
Cn1c(COc2ccccc2)nnc1SCC(=O)Nc1ccc(N2CCOCC2)c(Cl)c1 | 2 | -1 | 1 | 2.2 | -3 | 5 | . | . | .
COc1ccccc1NC(=O)Cn1cnc2sc(C(=O)Nc3cc(OC)c(OC)c(OC)c3)c(C)c2c1=O | -13 | -2 | -2 | . | 29 | . | . | . | .
COc1ccc(-c2oc(NC(=O)CCl)c(C#N)c2-c2ccc(OC)cc2)cc1 | 16 | 24 | 489* | 0.078 | 98* | -16 | 218* | 65* | 55*
S=C(Nc1ccccn1)c1ccccn1 | -9 | 16 | 165* | -0.41 | -76 | -34 | 126* | . | .
O=C(C#Cc1ccccc1)c1cccc([N+](=O)[O-])c1 | 67* | -6 | 293* | 0.16 | 88* | -13 | 197* | 16 | .
COc1cc(C2C3=C(COC3=O)OC(C)(C)Oc3cc4c(cc32)OCO4)cc(OC)c1OC (stereo unspecified) | 11 | . | . | . | . | . | . | . | .
CCCCC1CCC(c2ccc(C(N)=O)cc2)CC1 (stereo unspecified) | 2 | 0 | -1 | -0.022 | 0 | -25 | . | . | .
CC(=O)Nc1ccc(NC(=O)c2cccc(-c3cc4ccccc4oc3=O)c2)cc1 | -22 | -2 | 3 | -1.2 | -15 | -9 | . | . | .
COc1cccc2c1C(=O)c1c(O)c3c(c(O)c1C2=O)CC(O)(C(=O)CO)CC3OC1CC(N(C)C)C(O)C(C)O1 (stereo unspecified) | -131 | . | . | . | . | . | . | . | .
COc1cccc(C(=O)Oc2c(CN3CCOCC3)cc(Cl)c3cccnc23)c1 | -4 | 19 | 80* | -1.5 | 54* | -15 | 28 | 56* | 49*
O=C(Cn1cc2c(n1)CCCCC2)Nc1ccccc1Br | 4 | 1 | 1 | -0.55 | 21 | -2 | . | . | .
CSc1ccc(/C=C(/NC(=O)c2ccco2)C(=O)N2CCCCC2)cc1 | -11 | -8 | 0 | . | -11 | . | . | . | .
CC(C)=NOc1nc(NC(=O)NS(=O)(=O)c2ccccc2Cl)nc(N(C)C)n1 | -3 | 0 | 4 | . | 4 | . | . | . | .
CC(NC(=O)/C(C#N)=C/c1ccc(Cl)c([N+](=O)[O-])c1)c1ccccc1 (stereo unspecified) | . | -8 | 63* | 1.4 | 100* | 6 | -10 | 67* | 29
CC1CCC(NC(=O)CN2C(=O)NC(C)(C)C2=O)CC1 (stereo unspecified) | 2 | 1 | -1 | . | 15 | . | . | . | .
COc1cc(/C=C/C(=O)c2ccc3c(c2)OCCO3)cc(Br)c1OCC(=O)N(C)C | 10 | 13 | 135* | . | 95* | . | 272* | 79* | 56*
Cc1nc([N+](=O)[O-])c(SCC(N)=O)n1Cc1ccccc1 | 0 | 0 | 1 | -0.82 | -6 | -5 | . | . | .
COc1ccc(/C=c2\s/c(=C(/C#N)C(=O)NCc3ccco3)n(-c3ccccc3)c2=O)cc1 | -4 | 38* | 43* | 1.1 | 68* | -8 | 8 | -1 | . | UPR XBP1 confirm=43*
SMILES | B2AR ag | XBP1 UPR activ | UPR CHOP act | Dynein cargo inh | Mdm2 MdmX PPI | Mdm2 ligase inh | CHOP UPR conf | Mdm2-MdmX conf | FLuc counter | others
O=c1[nH]c(CSc2ncnc3sc(-c4ccccc4)cc23)nc2ccccc12 | 3 | 87* | 1 | -0.11 | 87* | -10 | . | -12 | . | UPR XBP1 confirm=142*
COc1ccc(CCN2CC(C(=O)N(C)CC(=O)Nc3ccc(Cl)c(C(F)(F)F)c3)CC2=O)cc1OC (stereo unspecified) | -2 | -3 | -1 | . | 21 | . | . | . | .
C/C(=N\NC(=O)c1cccc(Br)c1)c1ccccn1 | 1 | 7 | 535* | . | 100* | . | 449* | 63* | 50*
COc1ccc(Oc2nc(-c3ccccn3)nc3ccccc23)cc1 | -14 | 25 | 52* | 1.2 | 28 | -13 | 14 | . | .
CC(NS(=O)(=O)OCC(Cl)(Cl)Cl)c1ccc(Br)cc1 (stereo unspecified) | 2 | -2 | 2 | . | -6 | . | . | . | .
COc1cccc(C(=O)NN2CCOCC2)c1 | 7 | -5 | -1 | . | 6 | . | . | . | .
CCOC(=O)c1c(CSC(=N)N)n(-c2ccc(C)cc2)c2cc(Br)c(OC(C)=O)cc12 | 45* | -6 | 56* | -1.5 | 92* | -7 | 73* | 9 | .
O=C(COc1ccc(/C=N/NC(=O)c2cc3ccccc3o2)cc1Cl)Nc1ccccc1 | 8 | 7 | 51* | -0.09 | 97* | -38 | -3 | -100 | .
